Laboratory results from PubChem BioAssay AID623977 (Vanderbilt High Throughput Screening Facility, 2012).

Biological target: G protein-activated inward rectifier potassium channel 2 (Homo sapiens) + G protein-activated inward rectifier potassium channel 1 (Homo sapiens) (UniProt P48051+P48549)
Test: activation of GIRK1/2 current, electrophysiology – HEK-293 hGIRK1/2, whole-cell voltage clamp, Ba2+-sensitive current, orthogonal assay for GIRK activator project, confirmation (AID 623977)
Details: HEK-293 hGIRK1/2, whole-cell patch clamp current
Summary of the method: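 System: HEK-293 cells stably expressing human GIRK1/2 channels | Signal: Whole-cell voltage clamp held at -70 mV | Buffer or medium: 20 mM K+ bath, pH 7.4, KCl pipette solution | Times: Cells patched 24–72 h after plating | Doses: Compound in extracellular bath solution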

Sequence of G protein-activated inward rectifier potassium channel 2 (Homo sapiens) + G protein-activated inward rectifier potassium channel 1 (Homo sapiens) (P48051 whole entry, looked up): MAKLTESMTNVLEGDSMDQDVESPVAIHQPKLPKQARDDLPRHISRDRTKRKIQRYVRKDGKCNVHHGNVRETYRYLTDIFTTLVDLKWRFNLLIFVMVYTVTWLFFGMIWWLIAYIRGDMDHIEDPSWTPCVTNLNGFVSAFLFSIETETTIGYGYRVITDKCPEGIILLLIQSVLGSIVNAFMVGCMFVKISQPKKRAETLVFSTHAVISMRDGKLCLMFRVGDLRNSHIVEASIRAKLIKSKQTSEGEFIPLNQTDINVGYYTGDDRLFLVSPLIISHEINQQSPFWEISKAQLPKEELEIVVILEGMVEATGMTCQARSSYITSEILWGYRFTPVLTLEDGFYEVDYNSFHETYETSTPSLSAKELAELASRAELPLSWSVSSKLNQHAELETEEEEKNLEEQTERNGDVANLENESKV
Sequence of G protein-activated inward rectifier potassium channel 2 (Homo sapiens) + G protein-activated inward rectifier potassium channel 1 (Homo sapiens) (P48549 whole entry, looked up): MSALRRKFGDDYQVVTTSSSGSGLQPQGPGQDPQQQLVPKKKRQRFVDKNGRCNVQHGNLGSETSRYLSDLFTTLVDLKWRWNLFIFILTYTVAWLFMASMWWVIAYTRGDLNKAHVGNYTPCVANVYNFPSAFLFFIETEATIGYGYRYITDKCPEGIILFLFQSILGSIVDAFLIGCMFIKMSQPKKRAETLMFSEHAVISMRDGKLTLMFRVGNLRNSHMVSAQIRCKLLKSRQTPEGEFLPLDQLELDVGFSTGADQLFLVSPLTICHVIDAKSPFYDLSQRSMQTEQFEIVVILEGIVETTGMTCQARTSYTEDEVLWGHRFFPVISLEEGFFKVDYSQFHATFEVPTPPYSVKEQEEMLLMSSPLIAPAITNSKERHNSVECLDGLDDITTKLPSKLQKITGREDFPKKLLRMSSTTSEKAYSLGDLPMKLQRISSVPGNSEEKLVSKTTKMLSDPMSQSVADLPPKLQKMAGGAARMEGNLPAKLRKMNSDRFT

EC50: 54.1 nM
SMILES: Cc1cc(NC(=O)Nc2ccc(F)c(F)c2)n(-c2ccccc2)n1
